Test system: MS2 coat protein
Test: apparent Kd, MS2 coat protein; higher = weaker binding; RNA-MaP array; FMN 200 µM where present
Summary of the method: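 Stalled E. coli RNA polymerase transcribed each design on Illumina sequencing-chip clusters. The clusters were titrated with SNAP-549-labelled MS2 coat protein, starting at 0.7 or 1.5 nM and doubling up to 3 µM, first without ligand and then with constant ligand, in 100 mM Tris-HCl pH 7.5, 80 mM KCl, 4 mM MgCl2, BSA, DTT, yeast tRNA and Tween-20. Green signal was normalised to red-channel RNA signal and to the control-cluster median Fmax. The apparent Kd is the median of filtered binding-curve fits made for each cluster.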

[1] = designed as: OFF switch for flavin mononucleotide, no ligand
[2] = ligand present: flavin mononucleotide, designed as: OFF switch for flavin mononucleotide
[3] = designed as: ON switch for flavin mononucleotide, no ligand
[4] = ligand present: flavin mononucleotide, designed as: ON switch for flavin mononucleotide

| Sequence | apparent Kd [1] [nM] | apparent Kd [2] [nM] | apparent Kd [3] [nM] | apparent Kd [4] [nM] |
| --- | --- | --- | --- | --- |
| AUAAUGGUAGGAUAUACAUGGAUAUACAUUCAUGUGGACCUACAUGAGGAUCACCCAUGUAGAAGGACCAUGAA | 33.9 | 28.6 | – | – |
| AUAAUGUGAGGAUAUACAUGAGGAUCACCCAUGUAAUUAAAUCGGAGAGCCACAAUUCGUAGAAGGUACAUUUA | 22 | 27.7 | – | – |
| AUAAUUUUAUAUAUCAUAUAAAUCAGAAGGCAUAACAUGAGGAUCACCCAUGUAUAUUAUUGUUAUGAGGAUAUGAUUUAGUUA | 15.8 | 65.5 | – | – |
| AUAAUUUUAUAUAUCUAUUUAAUCAGAAGGCAUAACAUGAGGAUCACCCAUGUAAAUUAAUGUUAUGAGGAUAUGAUAUGGUUA | 11.3 | 78 | – | – |
| AUACACUAAGUGAGGAUAUCGAUUUCUUUAAGGAUCGAGAAGGCACAUGAGGAUCACCCAUGUUUGACGUGAAU | 34.4 | 75.8 | – | – |
| AUACAUGAGGAUCACCCAUGUUACUGGGUCUAUAUAGAACGUAGAAGGAUGAUAUUAUAAAUAUCAUAGGAUAUACUAUUUUGU | 29.9 | 35.3 | – | – |
| AUACGAAAGAUAGGAUAUACUGAGGUUGAAUGGGUAGAAGGAUCGAUAGUGGAGAAGACAUGAGGAUCACCCAUGUUGUGGAUU | – | – | 681 | 217 |
| AUACUCAUGUAAGGAUAUGCAGCCGAAACGGCUGCAGAAGGUACUAUAAUACAUGAGGAUCACCCAUGUCAAAAUUAAAUAGUU | – | – | 185 | 31.7 |
| AUACUCAUGUAAGGAUAUGCAGCCGUUUCGGCUGCAGAAGGUACUAUAAUACAUGAGGAUCACCCAUGUCUUUUUAAUUUUUAC | – | – | 281 | 38.9 |
| AUACUCUUUGUGAGGAUAUCGUUUUCUUUACGGUUCGAGAAGGCACAUGAGGAUCACCCAUGUUUGACGUGAAU | 24.4 | 56.5 | – | – |
| AUACUUAAUGAAGGAUAUCUCAGCAUAAACCUGAGAGAAGGUCAUUAUUACAUGAGGAUCACCCAUGUUGUAGUUAAUGGGUAA | 352 | 341 | – | – |
| AUAGAAGACUAGAAGGAUUUAGUUGUAUAUUGUCGAGGUAUAUAAUUAGGUAGGAUAUGGGACAUGAGGAUCACCCAUGUUUUG | – | – | 28.2 | 15.4 |
| AUAGCAACAUGAGGAUCACCCAUGUAGGAUAUCGCUAUUGUAAUCAUGAAACAUGAUUACAAUAGCGAGAAGGACAUAUGCUAA | 7.84 | 10.2 | – | – |
| AUAGCACAUGAGGAUCACCCAUGUGAGGAUAUUAGACCAUGGCUCUCAAAGACCAUGCUGAGAAGGCACUCGGG | 35.5 | 82.5 | – | – |
| AUAGCUCUCUAGAAGGUCCAACCAGUAUACCAUCAGGUAUAUACGGUAGGGAGGAUAUGGGACAUGAGGAUCACCCAUGUGUAG | – | – | 57.8 | 44.8 |
| AUAUAACAUGAGGAUCACCCAUGUCACUAAAGUCGAGGAUAUGGGCAGGUUAUAUCCGAACCAGAAGGCGAAUUAU | – | – | 220 | 29.2 |
| AUAUAAUAUCAGGAUAUGACUAGCUGCGGCUAGUCAGAAGGGAUGACAUGAGGAUCACCCAUGUGAUCAUAUAU | 33.2 | 151 | – | – |
| AUAUAGAUGGUCAGGAUAUGCUAGUGGUAACAGUAGCAGAAGGGACAUGAGGAUCACCCAUGUGGAUACUGCGC | 25.4 | 85.9 | – | – |
| AUAUAGGCCCAGAAGGUGCCAGCGAGAGCUGCACAUGAGGAUCACCCAUGUUGUCGGUGACGACGCAAGGAUAUGGGCCUAUAU | – | – | 24.8 | 7.13 |
| AUAUGAGAAGCAGGAUAUGUGAAAAAAAAACAUACAGAAGGGUUUAUGGAAAAACAUGAGGAUCACCCAUGUUCUUUGUGAUGA | – | – | 33.5 | 32.4 |
| AUAUGGGCUAACAUGAGGAUCACCCAUGUGUUAUACUUAAUAUAGGAUAUGUUUAUACUUUUUGGGCAGAAGGAUGGCCCAUAU | – | – | 67.9 | 68.7 |
| AUAUUACGAGGAUAUCGUCUCUCCCACAUGAGGAUCACCCAUGUUAUCCAUGUUUCGUUUCGAGAAGGCGUAAGUU | 75.9 | 58 | – | – |
| AUAUUACGAGGAUAUCGUUUUUUUCACAUGAGGAUCACCCAUGUUAUUUAUGUUUCGUUUCGAGAAGGCGUAAGUU | 25 | 22.1 | – | – |
